{"source": "ChEMBL document CHEMBL4602675", "about": "“The Marine Natural Product Manzamine A Inhibits Cervical Cancer by Targeting the SIX1 Protein” (J Nat Prod, 2020)", "key": {"C-33-A [1]": {"system": "C-33-A", "test": "Inhibition of colony formation in human C33A cells at 2 to 4 uM afer 1 week by crystal violet staining based assay", "assay_type": "functional, cell-based", "in_short": "(§1)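 Cells were grown in DMEM with 10% FBS, seeded at 1 × 10^3 cells/ml in six-well plates, incubated overnight, then exposed to 2 or 4 μM at 37 °C under 5% CO2 for one week. Colonies were fixed with 4% paraformaldehyde, stained with 0.5% crystal violet and photographed.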"}, "[2]": {"target": "T1, Homeobox protein SIX1 (Homo sapiens) (UniProt Q15475)", "T1 sequence (whole entry)": "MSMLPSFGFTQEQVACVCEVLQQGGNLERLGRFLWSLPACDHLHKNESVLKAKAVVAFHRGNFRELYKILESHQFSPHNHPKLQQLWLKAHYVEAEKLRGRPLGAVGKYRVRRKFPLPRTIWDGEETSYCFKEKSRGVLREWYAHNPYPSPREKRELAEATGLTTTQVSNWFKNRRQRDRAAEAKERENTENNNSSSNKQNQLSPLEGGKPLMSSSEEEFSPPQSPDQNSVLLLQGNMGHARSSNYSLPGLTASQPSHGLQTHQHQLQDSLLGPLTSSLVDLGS", "test": "Potency index, ratio for inhibition activity of apigenin to test compound for inhibition of SIX1 in human SiHa cells after 48 hrs by Western blot analysis", "assay_type": "cell-based", "in_short": "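Cells plated at 1 × 10^6 per 100 mm dish and treated next day for 48 h with test compound (2 or 4 μM) or apigenin (10, 20 or 40 μM). RIPA lysates with protease inhibitors; equal protein loaded for SDS-PAGE, then PVDF transfer. Blocked in 5% milk/TBST (3% BSA for CK2α); anti-SIX1 or anti-CK2α 1:500, HRP secondary 1:2000; chemiluminescent detection.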"}, "C-33-A [3]": {"system": "C-33-A", "test": "Induction of apoptosis in human C33A cells assessed as apoptotic cells at 4 uM after 48 hrs by Annexin V-FITC/PI double staining based flow cytometric analysis (reference value: 17.3%)", "assay_type": "functional"}, "C-33-A [4]": {"system": "C-33-A", "test": "Induction of apoptosis in human C33A cells assessed as necrotic cells at 4 uM after 24 hrs by Annexin V-FITC/PI double staining based flow cytometric analysis", "assay_type": "functional"}, "C-33-A [5]": {"system": "C-33-A", "test": "Cell cycle arrest in human C33A cells assessed as increase in p21 protein expression at 2 to 4 uM after 48 hr by Western lot analysis", "assay_type": "functional, cell-based", "in_short": "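Western blot. 1 × 10^6 cells were seeded per 100 mm dish and exposed the next day to 2 or 4 μM for 48 h. Cells were trypsinized and lysed in RIPA buffer with protease inhibitors. Equal protein was run on SDS-PAGE and transferred to PVDF, which was blocked in 5% milk/TBST. Anti-p53 and anti-p21 (also GAPDH) were used at 1:500 and HRP secondary at 1:2000; chemiluminescent detection.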"}, "Ca-Ski [6]": {"system": "Ca-Ski", "test": "Cell cycle arrest in human CaSki cells assessed as accumulation at G0/G1 phase at 4 uM after 48 hrs by propidium iodide staining based flow cytometric analysis (reference value: 54.1%)", "assay_type": "functional", "in_short": "(§2)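 Cells in DMEM/10% FBS at 37 °C, 5% CO2 were given 4 μM for 24, 48 or 72 h, with DMSO as control. After trypsinization they were fixed in chilled 70% ethanol on ice for 30 min, treated with RNase A (1 mg/mL) for 30 min at room temperature, and stained with PI (20 μg/mL). At least 10 000 events were read by flow cytometry to give sub-G1, G0/G1, S and G2/M fractions; mean ± SEM.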"}, "C-33-A [7]": {"system": "C-33-A", "test": "Cell cycle arrest in human C33A cells assessed as accumulation at G2/M phase at 4 uM after 72 hrs by propidium iodide staining based flow cytometric analysis (reference value: 25.2%)", "assay_type": "functional", "in_short": "as §2"}, "C-33-A [8]": {"system": "C-33-A", "test": "Cell cycle arrest in human C33A cells assessed as accumulation at G0/G1 phase at 4 uM after 72 hrs by propidium iodide staining based flow cytometric analysis (reference value: 60%)", "assay_type": "functional", "in_short": "as §2"}, "[9]": {"test": "Toxicity in po dosed rat", "assay_type": "organism-based", "conditions": "in vivo"}, "SiHa [10]": {"system": "SiHa", "test": "Cell cycle arrest in human SiHa cells assessed as accumulation at G0/G1 phase at 4 uM after 24 hrs by propidium iodide staining based flow cytometric analysis (reference value: 69.9%)", "assay_type": "functional", "in_short": "as §2"}, "[11]": {"target": "T2, Protein E7 (Human papillomavirus 16) (UniProt P03129)", "T2 sequence (whole entry)": "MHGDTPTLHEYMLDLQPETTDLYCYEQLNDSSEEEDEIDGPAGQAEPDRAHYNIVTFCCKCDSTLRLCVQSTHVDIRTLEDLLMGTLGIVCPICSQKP", "test": "Inhibition of Human papillomavirus type16 derived E7 in human CaSki cells assessed as decrease in phosphorylation of Rb at 2 to 4 uM after 48 hrs by Western blot analysis", "assay_type": "cell-based", "conditions": "Ca-Ski", "in_short": "(§3)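 Cells were seeded at 1 × 10^6 per 100 mm dish and treated next day with 2 or 4 μM for 48 h. They were trypsinised, PBS-washed and lysed in RIPA with protease inhibitors. Equal protein was run on SDS-PAGE and transferred to PVDF. Primary antibodies were used at 1:500, with BSA 3% for blocking and antibodies for CK2α, Rb and pRb, otherwise 5% milk in TBST. HRP secondary at 1:2000, chemiluminescence detection.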"}, "SiHa [12]": {"system": "SiHa", "test": "Inhibition of colony formation in human SiHa cells at 2 to 4 uM afer 1 week by crystal violet staining based assay", "assay_type": "functional, cell-based", "in_short": "as §1"}, "[13]": {"target": "T2, Protein E7 (Human papillomavirus 16)", "test": "Inhibition of Human papillomavirus type16 derived E7 in human CaSki cells assessed as decrease in cyclin-D1 protein expression at 2 to 4 uM after 48 hrs by Western blot analysis", "assay_type": "cell-based", "conditions": "Ca-Ski", "in_short": "as §3"}, "Keratinocyte": {"system": "Keratinocyte", "test": "Cytotoxicity against human Keratinocytes assessed as reduction in cell viability 2 to 4 uM incubated up to 72 hrs by CellTiter-Glo assay", "assay_type": "cell-based"}, "C-33-A [14]": {"system": "C-33-A", "test": "Antiproliferative activity against human C33A cells assessed as reduction in cell viability after 24 hrs by CellTiter-Glo assay", "assay_type": "functional, cell-based", "in_short": "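ATP-based luminescent viability readout. Cells were grown in DMEM with 10% FBS, 2 mM L-glutamine and penicillin-streptomycin at 37 °C, 5% CO2. 2 × 10^4 cells/well were seeded, then exposed the next day to 0–40 μM for 24, 48 or 72 h. % viability = 100 × treated/control. IC50 was fitted from a sigmoid dose-response curve. Run at least three times in quadruplicate; mean ± SEM.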"}, "HeLa": {"system": "HeLa", "test": "Induction of apoptosis in human HeLa cells assessed as viable cells at 4 uM after 48 hrs by Annexin V-FITC/PI double staining based flow cytometric analysis (reference value: 80.7%)", "assay_type": "functional", "conditions": "read-out: Activity"}, "C-33-A [15]": {"system": "C-33-A", "test": "Induction of apoptosis in human C33A cells assessed as necrotic cells at 4 uM after 48 hrs by Annexin V-FITC/PI double staining based flow cytometric analysis (reference value: 1.9%)", "assay_type": "functional"}, "SiHa [16]": {"system": "SiHa", "test": "Induction of apoptosis in human SiHa cells assessed as early apoptotic cells at 4 uM after 24 hrs by Annexin V-FITC/PI double staining based flow cytometric analysis (reference value: 5.4%)", "assay_type": "functional"}, "[17]": {"target": "Casein kinase II subunit alpha (Homo sapiens) (UniProt P68400)", "sequence (P68400 whole entry, looked up)": "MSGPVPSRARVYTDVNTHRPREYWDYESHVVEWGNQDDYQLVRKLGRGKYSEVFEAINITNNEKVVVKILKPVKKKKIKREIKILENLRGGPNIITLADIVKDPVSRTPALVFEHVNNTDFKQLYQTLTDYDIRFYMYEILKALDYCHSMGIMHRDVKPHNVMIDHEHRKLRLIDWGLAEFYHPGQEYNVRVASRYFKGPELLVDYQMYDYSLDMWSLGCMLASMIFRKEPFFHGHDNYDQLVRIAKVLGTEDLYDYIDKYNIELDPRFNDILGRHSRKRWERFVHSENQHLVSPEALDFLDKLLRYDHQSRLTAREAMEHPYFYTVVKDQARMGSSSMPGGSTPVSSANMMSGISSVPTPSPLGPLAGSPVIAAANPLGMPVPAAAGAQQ", "test": "Inhibition of CK2alpha in human HeLa cells at 2 to 4 uM after 48 hrs by Western blot analysis", "assay_type": "cell-based", "in_short": "as §3"}, "Ca-Ski [18]": {"system": "Ca-Ski", "test": "Cell cycle arrest in human CaSki cells assessed as increase in accumulation at G0/G1 phase at 4 uM incubated for 24 hrs by propidium iodide staining based flow cytometric analysis", "assay_type": "functional", "in_short": "as §2"}}, "note": "The source made the active and inactive calls. The rule behind the calls is not given here.", "data": [{"smiles": "O[C@]12C=C(c3nccc4c3[nH]c3ccccc34)[C@@H]3CCN(CCCC/C=C\\CC1)C[C@@]31C[C@@H]3/C=C\\CCCCN3[C@H]12", "note": "[MANZAMINE A]", "values": [{"measurement": "inhibition", "setting": "C-33-A [1]", "value": "Active"}, {"measurement": "Ratio", "setting": "[2]", "value": 10}, {"measurement": "Activity", "setting": "C-33-A [3]", "value": 36.5, "unit": "%"}, {"measurement": "Activity", "setting": "C-33-A [4]", "value": 6.3, "unit": "%"}, {"measurement": "Activity", "setting": "C-33-A [5]", "value": "inactive"}, {"measurement": "Activity", "setting": "Ca-Ski [6]", "value": 82.4, "unit": "%"}, {"measurement": "Activity", "setting": "C-33-A [7]", "value": 19.3, "unit": "%"}, {"measurement": "Activity", "setting": "C-33-A [8]", "value": 34.2, "unit": "%"}, {"measurement": "LD50", "setting": "[9]", "value": "200 to 300", "unit": "mg/kg"}, {"measurement": "Activity", "setting": "SiHa [10]", "value": 85.3, "unit": "%"}, {"measurement": "inhibition", "setting": "[11]", "value": "Active"}, {"measurement": "inhibition", "setting": "SiHa [12]", "value": "Active"}, {"measurement": "inhibition", "setting": "[13]", "value": "Active"}, {"measurement": "Activity", "setting": "Keratinocyte", "value": "Non-Toxic"}, {"measurement": "IC50", "setting": "C-33-A [14]", "value": 5.2, "unit": "µM"}, {"measurement": "viability at 4 µM", "setting": "HeLa", "value": 24.1, "unit": "%"}, {"measurement": "Activity", "setting": "C-33-A [15]", "value": 11.1, "unit": "%"}, {"measurement": "Activity", "setting": "SiHa [16]", "value": 13.7, "unit": "%"}, {"measurement": "inhibition", "setting": "[17]", "value": "Active"}, {"measurement": "fold change (FC)", "setting": "Ca-Ski [18]", "value": 1.4}]}]}
